# Measured values taken from ChEMBL document CHEMBL4689842, “EUbOPEN Chemogenomics Library wave 1” (2021).
# Where “and” joins values, the source holds several entries; their conditions need not be identical. Equal entries are not always repeated.
# System: U2OS
# Experiment: Multiplex assay against U2OS
# Assay type: toxicity, cell-based
# Settings: human
# How it was run: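 Four dyes were applied at seeding to live cells: Hoechst33342, BioTracker Green Microtubule Cytoskeleton Dye, MitoTracker Red and Annexin V Alexa Fluor 680. Imaging after compound addition used a CQ1 microscope at 37°C and 5% CO2. CellPathfinder machine-learning gating then sorted cells into Hoechst high-intensity objects or normal cells, normal cells into healthy, pyknosed or fragmented nuclei, and pyknosed cells into mitotic or apoptotic, with tubulin, mitochondrial-mass and membrane-permeability phenotypes given as per cents of healthy-nucleus cells.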
# [1] = 12 h, 10 µM, compound concentration 10 uM, replicate 1
# [2] = 12 h, 10 µM, compound concentration 10 uM, replicate 2
# [3] = 24 h, 10 µM, compound concentration 10 uM, replicate 1
# [4] = 24 h, 10 µM, compound concentration 10 uM, replicate 2
# [5] = 12 h, 1 µM, compound concentration 1 uM, replicate 1
# [6] = 12 h, 1 µM, compound concentration 1 uM, replicate 2
# [7] = 24 h, 1 µM, compound concentration 1 uM, replicate 1
# [8] = 24 h, 1 µM, compound concentration 1 uM, replicate 2
# [9] = 48 h, 1 µM, compound concentration 1 uM, replicate 1
# [10] = 48 h, 1 µM, compound concentration 1 uM, replicate 2
# [11] = 48 h, 10 µM, compound concentration 10 uM, replicate 1
# [12] = 48 h, 10 µM, compound concentration 10 uM, replicate 2
compound,measurement,setting,value
CN(c1ccccc1CNc1nc(Nc2ccc3c(c2)CC(=O)N3)ncc1C(F)(F)F)S(C)(=O)=O,Population Apoptotic (%),[1],40% and 75%
same,Population Healthy Nuclei (%),[1],44% and 89%
same,Population Hoechst High Intensity Objects (%),[1],7% and 4%
same,Population Mitochondria Different-Phenotype (%),[1],30% and 26%
same,Population Mitotic Cells (%),[1],59% and 25%
same,Population Normal (%),[1],92% and 95%
same,Population Tubulin-Different-Phenotype (%),[1],72% and 24%
same,Total Cell Count,[1],122 and 100
same,Population Apoptotic (%),[2],91% and 33%
same,Population Fragmented Nuclei (%),[2],23% and 11%
same,Population Healthy Nuclei (%),[2],59% and 85%
same,Population Hoechst High Intensity Objects (%),[2],17% and 6%
same,Population Membrane Permeable-Phenotype (%),[2],27% and 12%
same,Population Mitochondria Different-Phenotype (%),[2],37% and 32%
same,Population Normal (%),[2],82% and 93%
same,Population Tubulin-Different-Phenotype (%),[2],55% and 32%
same,Total Cell Count,[2],116 and 91
same,Population Fragmented Nuclei (%),[3],16%
same,Population Healthy Nuclei (%),[3],56% and 83%
same,Population Mitochondria Different-Phenotype (%),[3],57% and 45%
same,Population Normal (%),[3],81% and 96%
same,Population Tubulin-Different-Phenotype (%),[3],72% and 37%
same,Total Cell Count,[3],125 and 100
same,Population Apoptotic (%),[4],59% and 30%
same,Population Fragmented Nuclei (%),[4],13% and 10%
same,Population Healthy Nuclei (%),[4],53% and 78%
same,Population Hoechst High Intensity Objects (%),[4],19% and 8%
same,Population Mitochondria Different-Phenotype (%),[4],51% and 52%
same,Population Mitotic Cells (%),[4],40% and 69%
same,Population Normal (%),[4],80% and 91%
same,Population Tubulin-Different-Phenotype (%),[4],48% and 38%
same,Total Cell Count,[4],130 and 91
CCc1nn(CCCN2CCN(c3cccc(Cl)c3)CC2)c(=O)n1CCOc1ccccc1.Cl [NEFAZODONE HYDROCHLORIDE],Population Apoptotic (%),[5],42%
same,Population Fragmented Nuclei (%),[5],11%
same,Population Healthy Nuclei (%),[5],67%
same,Population Hoechst High Intensity Objects (%),[5],9%
same,Population Membrane Permeable-Phenotype (%),[5],1%
same,Population Mitochondria Different-Phenotype (%),[5],27%
same,Population Mitotic Cells (%),[5],57%
same,Population Normal (%),[5],90%
same,Population Pyknosed Nuclei (%),[5],20%
same,Population Tubulin-Different-Phenotype (%),[5],28%
same,Population Apoptotic (%),[6],0%
same,Population Fragmented Nuclei (%),[6],8%
same,Population Healthy Nuclei (%),[6],89%
same,Population Hoechst High Intensity Objects (%),[6],6%
same,Population Membrane Permeable-Phenotype (%),[6],3%
same,Population Mitochondria Different-Phenotype (%),[6],9%
same,Population Mitotic Cells (%),[6],100%
same,Population Normal (%),[6],93%
same,Population Pyknosed Nuclei (%),[6],1%
same,Population Tubulin-Different-Phenotype (%),[6],29%
same,Total Cell Count,[6],68
same,Population Apoptotic (%),[1],71%
same,Population Fragmented Nuclei (%),[1],13%
same,Population Healthy Nuclei (%),[1],55%
same,Population Hoechst High Intensity Objects (%),[1],5%
same,Population Membrane Permeable-Phenotype (%),[1],56%
same,Population Mitochondria Different-Phenotype (%),[1],100%
same,Population Mitotic Cells (%),[1],28%
same,Population Normal (%),[1],94%
same,Population Pyknosed Nuclei (%),[1],31%
same,Population Tubulin-Different-Phenotype (%),[1],100%
same,Total Cell Count,[1],150
same,Population Apoptotic (%),[2],69%
same,Population Fragmented Nuclei (%),[2],9%
same,Population Healthy Nuclei (%),[2],69%
same,Population Hoechst High Intensity Objects (%),[2],3%
same,Population Membrane Permeable-Phenotype (%),[2],60%
same,Population Mitochondria Different-Phenotype (%),[2],97%
same,Population Mitotic Cells (%),[2],30%
same,Population Normal (%),[2],96%
same,Population Pyknosed Nuclei (%),[2],20%
same,Population Tubulin-Different-Phenotype (%),[2],97%
same,Total Cell Count,[2],61
same,Population Apoptotic (%),[7],32%
same,Population Fragmented Nuclei (%),[7],10%
same,Population Healthy Nuclei (%),[7],73%
same,Population Hoechst High Intensity Objects (%),[7],6%
same,Population Membrane Permeable-Phenotype (%),[7],3%
same,Population Mitochondria Different-Phenotype (%),[7],21%
same,Population Mitotic Cells (%),[7],68%
same,Population Normal (%),[7],93%
same,Population Pyknosed Nuclei (%),[7],15%
same,Population Tubulin-Different-Phenotype (%),[7],22%
same,Population Apoptotic (%),[8],50%
same,Population Fragmented Nuclei (%),[8],8%
same,Population Healthy Nuclei (%),[8],85%
same,Population Hoechst High Intensity Objects (%),[8],2%
same,Population Membrane Permeable-Phenotype (%),[8],1%
same,Population Mitochondria Different-Phenotype (%),[8],15%
same,Population Mitotic Cells (%),[8],50%
same,Population Normal (%),[8],97%
same,Population Pyknosed Nuclei (%),[8],5%
same,Population Tubulin-Different-Phenotype (%),[8],33%
same,Total Cell Count,[8],71
same,Population Apoptotic (%),[3],82%
same,Population Fragmented Nuclei (%),[3],17%
same,Population Healthy Nuclei (%),[3],49%
same,Population Hoechst High Intensity Objects (%),[3],7%
same,Population Membrane Permeable-Phenotype (%),[3],72%
same,Population Mitochondria Different-Phenotype (%),[3],98%
same,Population Mitotic Cells (%),[3],17%
same,Population Normal (%),[3],92%
same,Population Pyknosed Nuclei (%),[3],33%
same,Population Tubulin-Different-Phenotype (%),[3],100%
same,Total Cell Count,[3],172
same,Population Apoptotic (%),[4],80%
same,Population Fragmented Nuclei (%),[4],22%
same,Population Healthy Nuclei (%),[4],56%
same,Population Hoechst High Intensity Objects (%),[4],1%
same,Population Membrane Permeable-Phenotype (%),[4],80%
same,Population Mitochondria Different-Phenotype (%),[4],100%
same,Population Mitotic Cells (%),[4],20%
same,Population Normal (%),[4],98%
same,Population Pyknosed Nuclei (%),[4],20%
same,Total Cell Count,[4],72
same,Population Apoptotic (%),[9],46%
same,Population Fragmented Nuclei (%),[9],9%
same,Population Healthy Nuclei (%),[9],73%
same,Population Hoechst High Intensity Objects (%),[9],5%
same,Population Membrane Permeable-Phenotype (%),[9],3%
same,Population Mitochondria Different-Phenotype (%),[9],15%
same,Population Mitotic Cells (%),[9],53%
same,Population Normal (%),[9],94%
same,Population Pyknosed Nuclei (%),[9],16%
same,Population Tubulin-Different-Phenotype (%),[9],14%
same,Population Apoptotic (%),[10],16%
same,Population Fragmented Nuclei (%),[10],5%
same,Population Healthy Nuclei (%),[10],88%
same,Population Hoechst High Intensity Objects (%),[10],1%
same,Population Membrane Permeable-Phenotype (%),[10],2%
same,Population Mitochondria Different-Phenotype (%),[10],18%
same,Population Mitotic Cells (%),[10],83%
same,Population Normal (%),[10],98%
same,Population Pyknosed Nuclei (%),[10],5%
same,Population Tubulin-Different-Phenotype (%),[10],46%
same,Total Cell Count,[10],67
same,Population Apoptotic (%),[11],82%
same,Population Fragmented Nuclei (%),[11],24%
same,Population Healthy Nuclei (%),[11],41%
same,Population Membrane Permeable-Phenotype (%),[11],83%
same,Population Mitochondria Different-Phenotype (%),[11],97%
same,Population Mitotic Cells (%),[11],17%
same,Population Pyknosed Nuclei (%),[11],34%
same,Total Cell Count,[11],246
same,Population Apoptotic (%),[12],66%
same,Population Fragmented Nuclei (%),[12],14%
same,Population Healthy Nuclei (%),[12],43%
same,Population Hoechst High Intensity Objects (%),[12],8%
same,Population Membrane Permeable-Phenotype (%),[12],85%
same,Population Mitochondria Different-Phenotype (%),[12],100%
same,Population Mitotic Cells (%),[12],33%
same,Population Normal (%),[12],91%
same,Population Pyknosed Nuclei (%),[12],42%
same,Population Tubulin-Different-Phenotype (%),[12],100%
same,Total Cell Count,[12],110
CN1CCN(Cc2cc(NC(=O)c3ccc4c(c3)CN(c3ccccc3)CC4)cc(C(F)(F)F)c2)CC1,Population Apoptotic (%),[5],35% and 75%
same,Population Healthy Nuclei (%),[5],63% and 89%
same,Population Hoechst High Intensity Objects (%),[5],2%
same,Population Membrane Permeable-Phenotype (%),[5],28% and 46%
same,Population Mitotic Cells (%),[5],64% and 25%
same,Population Normal (%),[5],97%
same,Population Tubulin-Different-Phenotype (%),[5],98% and 42%
same,Total Cell Count,[5],228 and 171
same,Population Fragmented Nuclei (%),[6],28% and 15%
same,Population Healthy Nuclei (%),[6],52% and 80%
same,Population Hoechst High Intensity Objects (%),[6],5% and 15%
same,Population Membrane Permeable-Phenotype (%),[6],47% and 37%
same,Population Mitotic Cells (%),[6],65% and 100%
same,Population Normal (%),[6],94% and 84%
same,Population Pyknosed Nuclei (%),[6],19%
same,Population Tubulin-Different-Phenotype (%),[6],100% and 48%
same,Total Cell Count,[6],128 and 83
same,Population Apoptotic (%),[7],39% and 22%
same,Population Fragmented Nuclei (%),[7],14% and 7%
same,Population Healthy Nuclei (%),[7],46% and 88%
same,Population Hoechst High Intensity Objects (%),[7],10% and 3%
same,Population Membrane Permeable-Phenotype (%),[7],33% and 28%
same,Population Mitotic Cells (%),[7],60% and 77%
same,Population Normal (%),[7],89% and 96%
same,Total Cell Count,[7],255 and 239
same,Population Fragmented Nuclei (%),[8],19% and 9%
same,Population Healthy Nuclei (%),[8],45% and 80%
same,Population Hoechst High Intensity Objects (%),[8],13% and 11%
same,Population Membrane Permeable-Phenotype (%),[8],36% and 35%
same,Population Mitotic Cells (%),[8],44% and 87%
same,Population Normal (%),[8],86% and 88%
same,Total Cell Count,[8],144 and 92
